Several values for one entry are separate records, joined by “and”; a condition that tells them apart may be missing. Identical values can stand only once.
These compounds were tested on HEK-293T (assay: Multiplex assay against HEK293T). Conditions: human, 12 h, 1 µM, compound concentration 1 uM.
Assay type: toxicity, cell-based
Outline: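 Four dyes were applied at seeding to live cells: Hoechst33342, BioTracker Green Microtubule Cytoskeleton Dye, MitoTracker Red and Annexin V Alexa Fluor 680. Imaging after compound addition used a CQ1 microscope at 37°C and 5% CO2. CellPathfinder machine-learning gating then sorted cells into Hoechst high-intensity objects or normal cells, normal cells into healthy, pyknosed or fragmented nuclei, and pyknosed cells into mitotic or apoptotic, with tubulin, mitochondrial-mass and membrane-permeability phenotypes given as per cents of healthy-nucleus cells.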

Structure (SMILES)	Population Apoptotic (%)	Population Fragmented Nuclei (%)	Population Healthy Nuclei (%)	Population Hoechst High Intensity Objects (%)	Population Membrane Permeable-Phenotype (%)	Population Mitochondria Different-Phenotype (%)	Population Mitotic Cells (%)	Population Normal (%)	Population Pyknosed Nuclei (%)	Population Tubulin-Different-Phenotype (%)
COc1cc(C(=O)N2CC[C@@H](O)[C@@H](N)C2)cc2nc(-c3cc4ccccc4n3CC3CC3)n(C)c12.Cl	48% and 70%	6% and 2%	79% and 77%	10% and 15%	0%	56% and 71%	51% and 29%	89% and 84%	13% and 20%	52% and 37%
CCCCC(=O)N(Cc1ccc(-c2ccccc2-c2nnn[nH]2)cc1)[C@H](C(=O)O)C(C)C	44% and 40%	7% and 6%	80% and 74%	9% and 11%	0%	36% and 49%	55% and 59%	90% and 88%	12% and 18%	16% and 21%
CNC[C@H](O)c1ccc(O)c(O)c1 [EPINEPHRINE]	20% and 56%	6%	81%	7% and 6%	0%	31% and 65%	80% and 43%	92% and 93%	11%	26% and 27%
CC(C)c1ccc(/C=N/NC(=O)c2ccc(O)cc2)cc1	6.34% and 9.68%	1.61% and 0.64%	60.22% and 20.38%	0.53% and 0%	0.45% and 0%	40.62% and 43.75%	93.66% and 90.32%	99.47% and 100%	38.17% and 78.98%	–

Same assay, conditions: human, 12 h, 1 µM, compound concentration 1 uM

Structure (SMILES)	Total Cell Count
COc1cc(C(=O)N2CC[C@@H](O)[C@@H](N)C2)cc2nc(-c3cc4ccccc4n3CC3CC3)n(C)c12.Cl	398 and 281
CCCCC(=O)N(Cc1ccc(-c2ccccc2-c2nnn[nH]2)cc1)[C@H](C(=O)O)C(C)C	469 and 290
CC(C)c1ccc(/C=N/NC(=O)c2ccc(O)cc2)cc1	374 and 157

Same assay, conditions: human, 12 h, 10 µM, compound concentration 10 uM

Structure (SMILES)	Population Apoptotic (%)	Population Fragmented Nuclei (%)	Population Healthy Nuclei (%)	Population Hoechst High Intensity Objects (%)	Population Membrane Permeable-Phenotype (%)	Population Mitochondria Different-Phenotype (%)	Population Mitotic Cells (%)	Population Normal (%)	Population Pyknosed Nuclei (%)	Population Tubulin-Different-Phenotype (%)
COc1cc(C(=O)N2CC[C@@H](O)[C@@H](N)C2)cc2nc(-c3cc4ccccc4n3CC3CC3)n(C)c12.Cl	71%	5% and 4%	66% and 80%	21% and 18%	0% and 2%	90% and 88%	28%	78% and 81%	28% and 15%	79% and 72%
CCCCC(=O)N(Cc1ccc(-c2ccccc2-c2nnn[nH]2)cc1)[C@H](C(=O)O)C(C)C	21% and 51%	7% and 5%	83% and 81%	5% and 10%	0%	30% and 63%	78% and 48%	94% and 89%	8% and 13%	19%
CNC[C@H](O)c1ccc(O)c(O)c1 [EPINEPHRINE]	55% and 56%	12% and 11%	75% and 61%	–	1% and 0%	65% and 62%	44% and 43%	90% and 59%	11% and 26%	39% and 25%
CC(C)c1ccc(/C=N/NC(=O)c2ccc(O)cc2)cc1	12.69% and 7.75%	8.73% and 1.3%	–	0.28% and 0%	0%	41.58% and 26.09%	87.31% and 92.25%	99.72% and 100%	37.75% and 83.77%	–

Same assay, conditions: human, 12 h, 10 µM, compound concentration 10 uM

Structure (SMILES)	Total Cell Count
COc1cc(C(=O)N2CC[C@@H](O)[C@@H](N)C2)cc2nc(-c3cc4ccccc4n3CC3CC3)n(C)c12.Cl	260 and 350
CCCCC(=O)N(Cc1ccc(-c2ccccc2-c2nnn[nH]2)cc1)[C@H](C(=O)O)C(C)C	507 and 310
CC(C)c1ccc(/C=N/NC(=O)c2ccc(O)cc2)cc1	356 and 154

Same assay, conditions: human, 24 h, 1 µM, compound concentration 1 uM

Structure (SMILES)	Population Apoptotic (%)	Population Fragmented Nuclei (%)	Population Healthy Nuclei (%)	Population Hoechst High Intensity Objects (%)	Population Membrane Permeable-Phenotype (%)	Population Mitochondria Different-Phenotype (%)	Population Mitotic Cells (%)	Population Normal (%)	Population Pyknosed Nuclei (%)	Population Tubulin-Different-Phenotype (%)
COc1cc(C(=O)N2CC[C@@H](O)[C@@H](N)C2)cc2nc(-c3cc4ccccc4n3CC3CC3)n(C)c12.Cl	42% and 60%	9% and 7%	77% and 79%	6% and 12%	0%	42% and 64%	57% and 39%	93% and 87%	13% and 12%	33% and 30%
CCCCC(=O)N(Cc1ccc(-c2ccccc2-c2nnn[nH]2)cc1)[C@H](C(=O)O)C(C)C	30% and 32%	11% and 9%	78% and 82%	5% and 6%	0%	21% and 26%	70% and 67%	94% and 93%	10% and 8%	12%
CNC[C@H](O)c1ccc(O)c(O)c1 [EPINEPHRINE]	19% and 36%	9%	80%	5% and 7%	0% and 1%	25% and 41%	80% and 63%	94% and 92%	9% and 10%	21% and 18%
CC(C)c1ccc(/C=N/NC(=O)c2ccc(O)cc2)cc1	16.67% and 14.29%	1.59% and 2.38%	75.09% and 35.12%	0%	0.71% and 3.39%	15.53% and 13.56%	83.33% and 85.71%	100%	23.32% and 62.5%	14.59% and 5.08%

Same assay, conditions: human, 24 h, 1 µM, compound concentration 1 uM

Structure (SMILES)	Total Cell Count
COc1cc(C(=O)N2CC[C@@H](O)[C@@H](N)C2)cc2nc(-c3cc4ccccc4n3CC3CC3)n(C)c12.Cl	527 and 363
CCCCC(=O)N(Cc1ccc(-c2ccccc2-c2nnn[nH]2)cc1)[C@H](C(=O)O)C(C)C	630 and 429

Same assay, conditions: human, 24 h, 10 µM, compound concentration 10 uM

Structure (SMILES)	Population Apoptotic (%)	Population Fragmented Nuclei (%)	Population Healthy Nuclei (%)	Population Hoechst High Intensity Objects (%)	Population Membrane Permeable-Phenotype (%)	Population Mitochondria Different-Phenotype (%)	Population Mitotic Cells (%)	Population Normal (%)	Population Pyknosed Nuclei (%)	Population Tubulin-Different-Phenotype (%)
COc1cc(C(=O)N2CC[C@@H](O)[C@@H](N)C2)cc2nc(-c3cc4ccccc4n3CC3CC3)n(C)c12.Cl	58% and 65%	8% and 6%	70% and 78%	18% and 21%	0%	94% and 92%	41% and 34%	81% and 78%	20% and 15%	78% and 74%
CCCCC(=O)N(Cc1ccc(-c2ccccc2-c2nnn[nH]2)cc1)[C@H](C(=O)O)C(C)C	20% and 35%	9%	82%	5% and 7%	0%	19% and 30%	79% and 64%	94% and 92%	7%	11% and 13%
CNC[C@H](O)c1ccc(O)c(O)c1 [EPINEPHRINE]	50% and 80%	13% and 11%	75% and 71%	–	0%	50% and 43%	50% and 19%	91% and 60%	11% and 17%	36% and 25%
CC(C)c1ccc(/C=N/NC(=O)c2ccc(O)cc2)cc1	14.4% and 12.98%	6.23% and 2.06%	70.88% and 30.41%	0%	0.78% and 0%	15.5% and 15.25%	85.6% and 87.02%	100%	22.89% and 67.53%	5.43% and 1.69%

Same assay, conditions: human, 24 h, 10 µM, compound concentration 10 uM

Structure (SMILES)	Total Cell Count
COc1cc(C(=O)N2CC[C@@H](O)[C@@H](N)C2)cc2nc(-c3cc4ccccc4n3CC3CC3)n(C)c12.Cl	312 and 411
CCCCC(=O)N(Cc1ccc(-c2ccccc2-c2nnn[nH]2)cc1)[C@H](C(=O)O)C(C)C	663 and 420
CC(C)c1ccc(/C=N/NC(=O)c2ccc(O)cc2)cc1	546 and 194

Same assay, conditions: human, 48 h, 1 µM, compound concentration 1 uM

Structure (SMILES)	Population Apoptotic (%)	Population Fragmented Nuclei (%)	Population Healthy Nuclei (%)	Population Hoechst High Intensity Objects (%)	Population Membrane Permeable-Phenotype (%)	Population Mitochondria Different-Phenotype (%)	Population Mitotic Cells (%)	Population Normal (%)	Population Pyknosed Nuclei (%)	Population Tubulin-Different-Phenotype (%)
COc1cc(C(=O)N2CC[C@@H](O)[C@@H](N)C2)cc2nc(-c3cc4ccccc4n3CC3CC3)n(C)c12.Cl	24% and 64%	9%	79% and 80%	5% and 7%	0%	37% and 48%	75% and 36%	94% and 92%	10%	28% and 22%
CCCCC(=O)N(Cc1ccc(-c2ccccc2-c2nnn[nH]2)cc1)[C@H](C(=O)O)C(C)C	18% and 19%	13% and 14%	80% and 79%	2% and 3%	1% and 0%	12% and 16%	81% and 80%	97% and 96%	5% and 6%	7% and 9%
CNC[C@H](O)c1ccc(O)c(O)c1 [EPINEPHRINE]	16% and 35%	11% and 12%	81% and 78%	3%	1%	13% and 24%	83% and 64%	96%	7% and 8%	9% and 15%
CC(C)c1ccc(/C=N/NC(=O)c2ccc(O)cc2)cc1	8.44% and 19.78%	2.76% and 1.47%	85.78% and 53.92%	0.15% and 0%	4.34% and 1.82%	13.72% and 24.55%	91.56% and 80.22%	99.85% and 100%	–	–

Same assay, conditions: human, 48 h, 1 µM, compound concentration 1 uM

Structure (SMILES)	Total Cell Count
COc1cc(C(=O)N2CC[C@@H](O)[C@@H](N)C2)cc2nc(-c3cc4ccccc4n3CC3CC3)n(C)c12.Cl	816 and 520
CCCCC(=O)N(Cc1ccc(-c2ccccc2-c2nnn[nH]2)cc1)[C@H](C(=O)O)C(C)C	1024 and 653

Same assay, conditions: human, 48 h, 10 µM, compound concentration 10 uM

Structure (SMILES)	Population Apoptotic (%)	Population Fragmented Nuclei (%)	Population Healthy Nuclei (%)	Population Hoechst High Intensity Objects (%)	Population Membrane Permeable-Phenotype (%)	Population Mitochondria Different-Phenotype (%)	Population Mitotic Cells (%)	Population Normal (%)	Population Pyknosed Nuclei (%)	Population Tubulin-Different-Phenotype (%)
COc1cc(C(=O)N2CC[C@@H](O)[C@@H](N)C2)cc2nc(-c3cc4ccccc4n3CC3CC3)n(C)c12.Cl	76%	13%	68% and 75%	18% and 23%	0%	89% and 87%	23%	81% and 76%	17% and 10%	81% and 74%
CCCCC(=O)N(Cc1ccc(-c2ccccc2-c2nnn[nH]2)cc1)[C@H](C(=O)O)C(C)C	14% and 15%	14%	81% and 78%	1% and 2%	2% and 0%	8% and 17%	85% and 84%	98% and 97%	3% and 7%	8%
CNC[C@H](O)c1ccc(O)c(O)c1 [EPINEPHRINE]	33% and 69%	21% and 17%	72% and 67%	–	0%	25% and 34%	66% and 30%	96% and 78%	5% and 14%	11% and 13%
CC(C)c1ccc(/C=N/NC(=O)c2ccc(O)cc2)cc1	10.39% and 16.36%	4.43% and 3.38%	84.38% and 70.05%	0.22% and 0%	1.81% and 0.69%	7.58% and 15.17%	89.61% and 83.64%	99.78% and 100%	11.19% and 26.57%	1.03% and 9.66%

Same assay, conditions: human, 48 h, 10 µM, compound concentration 10 uM

Structure (SMILES)	Total Cell Count
COc1cc(C(=O)N2CC[C@@H](O)[C@@H](N)C2)cc2nc(-c3cc4ccccc4n3CC3CC3)n(C)c12.Cl	386 and 467
CCCCC(=O)N(Cc1ccc(-c2ccccc2-c2nnn[nH]2)cc1)[C@H](C(=O)O)C(C)C	1205 and 623

Reference: ChEMBL document CHEMBL5724801, “EUbOPEN Chemogenomics Library - Multiplex” (2024)
